# ChEMBL document CHEMBL5335788, “Synthesis and evaluation of aromatic BDSF bioisosteres on biofilm formation and colistin sensitivity in pathogenic bacteria” (Eur J Med Chem, 2023)
# Active and inactive are the calls of the source. The rule behind the calls is not given here.
# How the values were obtained:
# Pseudomonas aeruginosa [1] = assay: Antimicrobial activity against Pseudomonas aeruginosa PAO1 assessed as microbial growth inhibition at 50 uM incubated for 20 hrs by broth microdilution method; format: functional, organism-based
# Outline: (§1)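 Overnight cultures in cation-adjusted Mueller-Hinton broth, subcultured 1:100; log-phase cells at final 1×10^5 cfu/mL exposed to sulfonamide at final 0.05 mM (from 10 mM DMSO stock) for 20 h at 37 °C. OD550 read after shaking. Growth expressed as percent of 0.5% DMSO control wells. Screened at least twice.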
# Pseudomonas aeruginosa [2] = assay: Inhibition of biofilm formation in Pseudomonas aeruginosa PAO1 at 0.05 mM incubated for 24 hrs by crystal violet method; format: functional, organism-based
# Outline: (§2)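 Crystal violet assay in LB: log-phase bacteria at final 1×10^5 cfu/mL with sulfonamide at final 0.05 mM, 24 h at 37 °C. Biomass read at OD620, then wells washed, biofilm heat-fixed 65 °C 15 min, stained 0.1% crystal violet 15 min, dye eluted in 30% acetic acid, OD550 read. Neat DMSO control taken as 100%. Duplicates, at least two independent experiments; one-way ANOVA.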
# Escherichia coli [3] = assay: Potentiation of colistin-induced antibacterial activity against Escherichia coli ATCC 9637 assessed as colistin MIC at 50 uM incubated for 20 hrs by susceptibility testing (reference value: 0.125 to 0.25 ug/ml); format: functional
# Outline: (§3)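 Colistin MIC by broth microdilution in cation-adjusted Mueller-Hinton broth, log-phase cells at final 5×10^5 cfu/mL. Two-fold colistin dilutions in duplicate with sulfonamide at final 0.05 mM (from 10 mM DMSO stock); 20 h at 37 °C. OD550 read. MIC taken as the lowest colistin level reducing growth ≥80% versus growth control. At least two replicates.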
# Acinetobacter baumannii [4] = assay: Antimicrobial activity against Acinetobacter baumannii ATCC 15308 assessed as microbial growth inhibition at 50 uM incubated for 20 hrs by broth microdilution method; format: functional, organism-based; outline: as §1
# Burkholderia cenocepacia = assay: Potentiation of colistin-induced antibacterial activity against Burkholderia cenocepacia 289 assessed as colistin MIC at 50 uM incubated for 20 hrs by susceptibility testing (Rvb > 256 ug/ml); format: functional; outline: as §3
# Burkholderia multivorans [5] = assay: Potentiation of colistin-induced antibacterial activity against Burkholderia multivorans B10 assessed as colistin MIC at 50 uM incubated for 20 hrs by susceptibility testing (Rvb > 128 ug/ml); format: functional; outline: as §3
# Burkholderia cepacia [6] = assay: Potentiation of colistin-induced antibacterial activity against Burkholderia cepacia R6193 assessed as colistin MIC at 50 uM incubated for 20 hrs by susceptibility testing (Rvb > 256 ug/ml); format: functional; outline: as §3
# [7] = tested on: Stenotrophomonas maltophilia; assay: Inhibition of biofilm formation in Stenotrophomonas maltophilia K279a clinical isolate of rpf-1 subpopulation at 0.05 mM incubated for 24 hrs by crystal violet method; format: functional, organism-based; outline: as §2
# Escherichia coli [8] = assay: Antimicrobial activity against Escherichia coli ATCC 9637 assessed as microbial growth inhibition at 50 uM incubated for 20 hrs by broth microdilution method; format: functional, organism-based; outline: as §1
# Acinetobacter baumannii [9] = assay: Potentiation of colistin-induced antibacterial activity against Acinetobacter baumannii ATCC 15308 assessed as colistin MIC at 50 uM incubated for 20 hrs by susceptibility testing (reference value: 0.25 to 0.5 ug/ml); format: functional; outline: as §3
# Pseudomonas aeruginosa [10] = assay: Potentiation of colistin-induced antibacterial activity against Pseudomonas aeruginosa assessed as colistin MIC at 50 uM incubated for 20 hrs by susceptibility testing (reference value: 1 to 2 ug/ml); format: functional; outline: as §3
# [11] = tested on: Stenotrophomonas maltophilia; assay: Potentiation of colistin-induced antibacterial activity against Stenotrophomonas maltophilia K279a assessed as colistin MIC at 50 uM incubated for 20 hrs by susceptibility testing (reference value: 2 to 8 ug/ml); format: functional; outline: as §3
# Acinetobacter baumannii [12] = assay: Inhibition of biofilm formation in Acinetobacter baumannii ATCC 15308 at 0.05 mM incubated for 24 hrs by crystal violet method relative to control; format: functional; details: ATCC 15308, 24 h; outline: as §2
# Burkholderia multivorans [13] = assay: Inhibition of biofilm formation in Burkholderia multivorans B10 at 0.05 mM incubated for 24 hrs by crystal violet method relative to control; format: functional; details: B10, 24 h; outline: as §2
# Escherichia coli [14] = assay: Inhibition of biofilm formation in Escherichia coli ATCC 9637 at 0.05 mM incubated for 24 hrs by crystal violet method relative to control; format: functional; details: ATCC 9637, 24 h; outline: as §2
# Burkholderia cepacia [15] = assay: Inhibition of biofilm formation in Burkholderia cepacia R6193 clinical isolate at 0.05 mM incubated for 24 hrs by crystal violet method; format: functional, organism-based; outline: as §2
# [16] = Toxicity in Galleria mellonella larva assessed as larval survival at 50 uM
# [17] = tested on: Stenotrophomonas maltophilia; assay: Antimicrobial activity against Stenotrophomonas maltophilia K279a assessed as microbial growth inhibition at 50 uM incubated for 20 hrs by broth microdilution method; format: functional, organism-based; outline: as §1
SMILES,growth inhibition (GI) (Pseudomonas aeruginosa [1]),inhibition (Pseudomonas aeruginosa [2]),MIC (Escherichia coli [3]),growth inhibition (GI) (Acinetobacter baumannii [4]),MIC (Burkholderia cenocepacia),MIC (Burkholderia multivorans [5]),MIC (Burkholderia cepacia [6]),inhibition [7],growth inhibition (GI) (Escherichia coli [8]),MIC (Acinetobacter baumannii [9]),MIC (Pseudomonas aeruginosa [10]),MIC [11],inhibition at 50 µM (Acinetobacter baumannii [12]),inhibition at 50 µM (Burkholderia multivorans [13]),inhibition at 50 µM (Escherichia coli [14]),inhibition (Burkholderia cepacia [15]),Activity [16],growth inhibition (GI) [17]
CCCCCCCCCc1ccccc1C(=O)NS(=O)(=O)c1ccccc1,inactive,inactive,0.25 µg/mL,inactive,> 256 µg/mL,> 128 µg/mL,> 256 µg/mL,inactive,inactive,0.25 µg/mL,1 µg/mL,0.5 µg/mL,,,,,,
CCCCCCCCCc1ccccc1C(=O)NS(=O)(=O)c1ccc([N+](=O)[O-])cc1,inactive,inactive,0.5 µg/mL,inactive,> 256 µg/mL,> 128 µg/mL,> 256 µg/mL,inactive,inactive,0.5 µg/mL,2 µg/mL,1 µg/mL,50%,,,,,
CCCCCCCCCc1ccccc1C(=O)NS(=O)(=O)c1ccc(OC)cc1,inactive,inactive,0.25 µg/mL,inactive,> 256 µg/mL,> 128 µg/mL,> 256 µg/mL,inactive,inactive,0.25 µg/mL,1 µg/mL,1 µg/mL,41%,,,,,
CCCCCCCCCc1ccccc1C(=O)NS(=O)(=O)c1ccccc1F,inactive,inactive,0.25 µg/mL,inactive,> 256 µg/mL,> 128 µg/mL,> 256 µg/mL,inactive,inactive,0.25 µg/mL,1 µg/mL,1 µg/mL,27%,,,,,
CCCCCCCCCc1ccccc1C(=O)NS(=O)(=O)C1CC1,inactive,inactive,0.125 µg/mL,inactive,> 256 µg/mL,> 128 µg/mL,> 256 µg/mL,inactive,inactive,0.125 µg/mL,1 µg/mL,1 µg/mL,,,,,,
CCCCCCCCCc1ccccc1C(=O)NS(=O)(=O)c1ccc(C(C)(C)C)cc1,inactive,inactive,0.5 µg/mL,inactive,> 256 µg/mL,> 128 µg/mL,> 256 µg/mL,inactive,inactive,0.5 µg/mL,1 µg/mL,4 µg/mL,,> 35%,,,,
CCCCCCCCCc1ccccc1C(=O)NS(=O)(=O)c1ccc(Br)cc1,inactive,inactive,> 1 µg/mL,inactive,> 256 µg/mL,> 128 µg/mL,> 256 µg/mL,inactive,inactive,2 µg/mL,8 µg/mL,2 µg/mL,8%,31%,> 59%,inactive,,
CCCCCCCCCc1ccccc1C(=O)NS(=O)(=O)c1cccc(Br)c1,inactive,inactive,> 1 µg/mL,inactive,> 256 µg/mL,> 128 µg/mL,> 256 µg/mL,inactive,inactive,1 µg/mL,4 µg/mL,4 µg/mL,1.5%,41%,63%,inactive,Non-Toxic,Active
CCCCCCCCCc1ccccc1C(=O)NS(=O)(=O)CCC(F)(F)F,inactive,inactive,0.25 µg/mL,inactive,> 256 µg/mL,> 128 µg/mL,> 256 µg/mL,inactive,inactive,0.25 µg/mL,1 µg/mL,0.5 µg/mL,,,,,,
CCCCCCCCCc1ccccc1C(=O)NS(=O)(=O)c1ccc(F)cc1,inactive,inactive,0.5 µg/mL,inactive,> 256 µg/mL,> 128 µg/mL,> 256 µg/mL,inactive,inactive,0.25 µg/mL,1 µg/mL,0.5 µg/mL,25%,27%,22%,,,
CCCCCCCCC/C=C\C(=O)O,inactive,inactive,0.063 µg/mL,inactive,> 256 µg/mL,> 128 µg/mL,> 256 µg/mL,inactive,inactive,0.125 µg/mL,1 µg/mL,0.5 µg/mL,38%,,,,,
CCCCCCCCCc1ccccc1C(=O)NS(=O)(=O)c1ccc(Cl)cc1,inactive,inactive,1 µg/mL,inactive,> 256 µg/mL,> 128 µg/mL,> 256 µg/mL,inactive,inactive,1 µg/mL,4 µg/mL,2 µg/mL,,47%,59%,,,
CCCCCCCCCc1ccccc1C(=O)NS(C)(=O)=O,inactive,inactive,0.125 µg/mL,inactive,> 256 µg/mL,> 128 µg/mL,> 256 µg/mL,inactive,inactive,0.125 µg/mL,1 µg/mL,0.5 µg/mL,,,,,Non-Toxic,
CCCCCCCCCc1ccccc1C(=O)NS(=O)(=O)c1ccccc1Br,inactive,inactive,0.5 µg/mL,inactive,> 256 µg/mL,> 128 µg/mL,> 256 µg/mL,inactive,inactive,0.5 µg/mL,1 µg/mL,0.5 µg/mL,30%,38%,43%,,,
CCCCCCCCCc1ccccc1C(=O)NS(=O)(=O)c1cccc(F)c1,inactive,inactive,0.25 µg/mL,inactive,> 256 µg/mL,> 128 µg/mL,> 256 µg/mL,inactive,inactive,0.25 µg/mL,1 µg/mL,0.5 µg/mL,27%,,,,,
